Laboratory results reported in ChEMBL document CHEMBL3627690, “Scaffold-Hopping and Structure-Based Discovery of Potent, Selective, And Brain Penetrant N-(1H-Pyrazol-3-yl)pyridin-2-amine Inhibitors of Dual Leucine Zipper Kinase (DLK, MAP3K12)” (J Med Chem, 2015).
Activity calls are given as the source filed them. No cut-off for these calls is given here.

Experiments:
[1] = biological target: T1, Mitogen-activated protein kinase kinase kinase 12 (Homo sapiens, UniProt Q12852); experiment: Inhibition of Dox inducible human DLK transfected in HEK293 cells assessed as reduction in JNK phosphorylation incubated for 5.5 hrs measured by Hoechst 33342 staining based imaging analysis; assay type: cell-based
T1 sequence (Q12852 whole entry): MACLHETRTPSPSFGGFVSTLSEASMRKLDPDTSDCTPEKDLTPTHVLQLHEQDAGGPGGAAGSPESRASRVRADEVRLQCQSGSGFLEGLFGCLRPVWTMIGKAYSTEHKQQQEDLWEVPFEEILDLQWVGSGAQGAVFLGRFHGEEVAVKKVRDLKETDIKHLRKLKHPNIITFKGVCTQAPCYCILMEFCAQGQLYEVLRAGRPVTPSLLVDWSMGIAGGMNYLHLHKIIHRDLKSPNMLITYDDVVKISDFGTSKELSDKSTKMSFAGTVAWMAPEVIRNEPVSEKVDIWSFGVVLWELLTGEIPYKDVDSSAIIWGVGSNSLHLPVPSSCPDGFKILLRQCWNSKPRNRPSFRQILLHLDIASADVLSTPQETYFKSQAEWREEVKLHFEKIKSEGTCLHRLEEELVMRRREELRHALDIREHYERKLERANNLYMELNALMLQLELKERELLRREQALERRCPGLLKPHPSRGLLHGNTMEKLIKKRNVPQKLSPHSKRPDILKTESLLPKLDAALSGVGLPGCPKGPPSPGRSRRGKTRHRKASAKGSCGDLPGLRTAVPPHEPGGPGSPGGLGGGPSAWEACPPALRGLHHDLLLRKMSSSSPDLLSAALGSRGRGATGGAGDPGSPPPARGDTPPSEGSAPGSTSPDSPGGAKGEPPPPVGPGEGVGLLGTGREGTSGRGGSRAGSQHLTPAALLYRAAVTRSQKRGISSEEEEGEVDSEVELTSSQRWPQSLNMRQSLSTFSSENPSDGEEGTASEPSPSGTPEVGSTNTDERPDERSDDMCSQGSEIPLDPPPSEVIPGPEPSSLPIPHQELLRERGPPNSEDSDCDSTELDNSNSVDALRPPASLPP

[2] = Half life in […] rat at 0.4 or 1 mg/kg, iv and 1 or 5 mg/kg, po; assay type: ADME, organism-based; conditions: in vivo
Outline: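 Rat PK used iv dosing at 0.4 or 1 mg/kg in 60% PEG solution and po dosing at 1 or 5 mg/kg as an aqueous 1% methylcellulose suspension. Free clearance is CL/fu, where fu is the fraction unbound in plasma.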

[3] = biological target: T2, Mitogen-activated protein kinase kinase kinase 12 (Homo sapiens) (UniProt Q12852); experiment: Inhibition of Flag DLK (unknown origin) transfected in HEK293 cells assessed as reduction of phosphorylation of MKK4 at 0.1 to 10 uM incubated for 5 hrs measured by Western blot analysis; assay type: cell-based
T2 sequence (whole entry): T1 sequence (Q12852 whole entry)
Outline: (§1)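 HEK293 cells were transfected with Flag-tagged DLK, with kinase-dead DLK K152A as comparator, 24 h before compound addition. Cells were then exposed to compound for 5 h. Phospho-MKK4, phospho-MKK7, phospho-JNK and phospho-c-Jun were probed.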

[4] = biological target: T2, Mitogen-activated protein kinase kinase kinase 12 (Homo sapiens); experiment: Inhibition of Flag DLK (unknown origin) transfected in HEK293 cells assessed as reduction of phosphorylation of JNK at 0.1 to 10 uM incubated for 5 hrs measured by Western blot analysis; assay type: cell-based; outline: as §1
[5] = biological target: T2, Mitogen-activated protein kinase kinase kinase 12 (Homo sapiens); experiment: Inhibition of Flag DLK (unknown origin) transfected in HEK293 cells assessed as reduction of phosphorylation of c-Jun at 0.1 to 10 uM incubated for 5 hrs measured by Western blot analysis; assay type: cell-based; outline: as §1
[6] = biological target: Dual specificity mitogen-activated protein kinase kinase 1 (Homo sapiens) (UniProt Q02750); experiment: Inhibition of MEK1 (unknown origin) at 1 uM by FRET method
Outline: (§2)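 SelectScreen panel of 58 kinases, each tested at a single 1 µM compound concentration. Read-out was Z′-LYTE FRET of labeled peptide phosphorylation, run by the vendor's protocols, reported as percent inhibition.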

[7] = biological target: T3, Mitogen-activated protein kinase kinase kinase 9 (Homo sapiens, UniProt P80192); experiment: Inhibition of MLK1 (unknown origin) at 1 uM by FRET method
Outline: (§3)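 Single-point screen at 1 uM against a panel of 58 representative kinases. Readout was labeled-peptide phosphorylation by FRET (Z′-LYTE), using the vendor's protocols.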
Target sequence in this assay (P80192 whole entry, looked up): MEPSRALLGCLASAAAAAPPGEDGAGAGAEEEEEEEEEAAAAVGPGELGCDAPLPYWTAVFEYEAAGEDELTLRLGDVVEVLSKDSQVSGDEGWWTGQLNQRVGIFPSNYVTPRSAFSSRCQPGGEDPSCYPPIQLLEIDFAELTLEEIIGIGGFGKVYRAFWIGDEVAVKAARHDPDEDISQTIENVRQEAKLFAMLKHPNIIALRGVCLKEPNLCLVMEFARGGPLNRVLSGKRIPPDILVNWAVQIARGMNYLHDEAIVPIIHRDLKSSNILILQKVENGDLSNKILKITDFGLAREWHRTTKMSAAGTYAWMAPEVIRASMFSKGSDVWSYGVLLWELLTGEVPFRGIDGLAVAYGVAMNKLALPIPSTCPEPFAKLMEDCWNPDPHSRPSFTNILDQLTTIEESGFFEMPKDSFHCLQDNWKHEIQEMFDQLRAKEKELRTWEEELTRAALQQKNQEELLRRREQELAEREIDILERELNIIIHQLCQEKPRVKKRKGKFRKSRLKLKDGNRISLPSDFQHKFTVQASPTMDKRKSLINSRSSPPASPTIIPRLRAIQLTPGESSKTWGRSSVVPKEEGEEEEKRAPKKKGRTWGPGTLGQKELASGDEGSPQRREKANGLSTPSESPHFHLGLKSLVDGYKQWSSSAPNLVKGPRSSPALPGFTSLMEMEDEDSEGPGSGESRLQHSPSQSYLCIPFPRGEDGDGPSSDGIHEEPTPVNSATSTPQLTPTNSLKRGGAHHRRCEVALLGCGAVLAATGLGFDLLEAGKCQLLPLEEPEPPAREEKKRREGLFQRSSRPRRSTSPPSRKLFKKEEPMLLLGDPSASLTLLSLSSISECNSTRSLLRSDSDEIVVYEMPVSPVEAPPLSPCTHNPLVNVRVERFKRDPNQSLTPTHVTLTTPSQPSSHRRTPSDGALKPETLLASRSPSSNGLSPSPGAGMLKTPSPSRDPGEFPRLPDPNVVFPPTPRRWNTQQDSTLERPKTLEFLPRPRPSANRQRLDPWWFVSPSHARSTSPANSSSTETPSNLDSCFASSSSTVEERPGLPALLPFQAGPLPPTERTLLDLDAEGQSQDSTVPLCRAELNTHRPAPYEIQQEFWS

[8] = biological target: Serine/threonine-protein kinase PAK 4 (Homo sapiens) (UniProt O96013); experiment: Inhibition of PAK4 (unknown origin) at 1 uM by FRET method; outline: as §3
[9] = biological target: 5'-AMP-activated protein kinase catalytic subunit alpha-1 (Homo sapiens) (UniProt Q13131); experiment: Inhibition of PRKAA1 (unknown origin) at 1 uM by FRET method; outline: as §3
[10] = biological target: Activin receptor type-1B (Homo sapiens) (UniProt P36896); experiment: Inhibition of ACVR1B (unknown origin) at 1 uM by FRET method; outline: as §2
[11] = biological target: RAC-alpha serine/threonine-protein kinase (Homo sapiens) (UniProt P31749); experiment: Inhibition of AKT1 (unknown origin) at 1 uM by FRET method; outline: as §2
[12] = biological target: Macrophage colony-stimulating factor 1 receptor (Homo sapiens, UniProt P07333); experiment: Inhibition of CSF1R (unknown origin) by FRET method
[13] = biological target: T4, BDNF/NT-3 growth factors receptor (Homo sapiens, UniProt Q16620); experiment: Inhibition of TrkB (unknown origin) by FRET method
Outline: (§4)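 Biochemical IC50 determination from a 10-point dose-response in an enzymatic Z′-LYTE assay. Labeled-peptide phosphorylation was read by FRET under the vendor's protocols.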
Target sequence in this assay (Q16620 whole entry): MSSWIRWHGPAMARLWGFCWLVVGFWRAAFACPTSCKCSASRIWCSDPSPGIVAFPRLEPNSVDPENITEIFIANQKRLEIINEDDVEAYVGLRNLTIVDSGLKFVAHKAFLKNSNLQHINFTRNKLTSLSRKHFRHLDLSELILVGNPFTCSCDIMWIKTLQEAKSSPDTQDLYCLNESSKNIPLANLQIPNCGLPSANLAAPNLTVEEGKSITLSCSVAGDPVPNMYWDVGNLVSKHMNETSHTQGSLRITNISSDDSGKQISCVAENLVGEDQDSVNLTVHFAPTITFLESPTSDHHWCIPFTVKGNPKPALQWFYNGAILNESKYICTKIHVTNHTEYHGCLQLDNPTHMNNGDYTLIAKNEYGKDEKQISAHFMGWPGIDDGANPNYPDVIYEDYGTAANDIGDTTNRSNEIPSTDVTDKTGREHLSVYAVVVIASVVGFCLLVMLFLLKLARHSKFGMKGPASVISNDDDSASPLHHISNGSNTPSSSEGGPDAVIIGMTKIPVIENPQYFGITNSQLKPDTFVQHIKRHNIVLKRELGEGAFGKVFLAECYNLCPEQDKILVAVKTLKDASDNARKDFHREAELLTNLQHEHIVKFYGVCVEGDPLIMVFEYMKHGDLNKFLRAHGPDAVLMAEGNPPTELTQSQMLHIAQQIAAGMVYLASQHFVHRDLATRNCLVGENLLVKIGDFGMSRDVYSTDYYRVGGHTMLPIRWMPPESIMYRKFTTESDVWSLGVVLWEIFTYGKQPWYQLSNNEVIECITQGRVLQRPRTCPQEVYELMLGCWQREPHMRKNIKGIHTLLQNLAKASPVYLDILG

[14] = biological target: Dual specificity mitogen-activated protein kinase kinase 4 (Homo sapiens, UniProt P45985); experiment: Inhibition of MKK4 (unknown origin) using KFMMTPpYVVTR substrate incubated for 1 hr measured by MpTPpYV probe-based fluorescence polarization assay
Outline: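 MKK4 at 30 nM was incubated with 100 µM KFMMTPpYVVTR peptide, 5 µM ATP and 3.3 nM fluorescent MpTPpYV probe. Buffer was 50 mM HEPES pH 7.5 with 5 mM MgCl2 and 10 mM DTT. Reaction ran 1 h at 23 °C, was stopped with EDTA plus anti-phospho-JNK antibody, and read by FP (ex 633/em 670 nm). Activity was normalized to the positive control.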

[15] = biological target: T3, Mitogen-activated protein kinase kinase kinase 9; experiment: Inhibition of MLK1 (unknown origin) by FRET method; outline: as §4
Target sequence in this assay (P80192 whole entry): as the sequence (P80192 whole entry, looked up) above

[16] = Tmax in mouse at 50 mg/kg, po; assay type: ADME, organism-based; conditions: in vivo
Outline: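 Mice were dosed orally at 50 mg/kg as a methylcellulose suspension. Exposure was sampled over 0–6 h, and free brain concentration was determined at 6 h.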

[17] = biological target: T4, BDNF/NT-3 growth factors receptor; conditions: 1 uM
Rattus norvegicus = experiment: Dose normalized free AUC in rat at 0.4 or 1 mg/kg, iv and 1 or 5 mg/kg, po; conditions: in vivo

Chain of 5'-AMP-activated protein kinase catalytic subunit alpha-1 (Homo sapiens) (Q13131 whole entry, looked up): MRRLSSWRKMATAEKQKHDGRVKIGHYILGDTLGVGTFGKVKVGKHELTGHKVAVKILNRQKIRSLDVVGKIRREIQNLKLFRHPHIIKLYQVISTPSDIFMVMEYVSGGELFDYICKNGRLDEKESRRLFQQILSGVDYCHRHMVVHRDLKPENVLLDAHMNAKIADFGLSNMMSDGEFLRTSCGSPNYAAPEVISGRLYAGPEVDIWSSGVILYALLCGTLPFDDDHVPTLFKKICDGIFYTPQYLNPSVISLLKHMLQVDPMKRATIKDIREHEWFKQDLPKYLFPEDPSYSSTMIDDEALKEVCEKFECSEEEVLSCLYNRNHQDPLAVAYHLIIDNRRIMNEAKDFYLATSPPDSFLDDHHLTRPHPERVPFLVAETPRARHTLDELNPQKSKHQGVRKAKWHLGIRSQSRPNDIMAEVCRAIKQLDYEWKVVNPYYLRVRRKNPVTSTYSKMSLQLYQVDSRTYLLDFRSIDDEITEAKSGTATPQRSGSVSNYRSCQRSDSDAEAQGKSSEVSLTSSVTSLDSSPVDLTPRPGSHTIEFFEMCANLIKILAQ
Chain of Dual specificity mitogen-activated protein kinase kinase 4 (P45985 whole entry): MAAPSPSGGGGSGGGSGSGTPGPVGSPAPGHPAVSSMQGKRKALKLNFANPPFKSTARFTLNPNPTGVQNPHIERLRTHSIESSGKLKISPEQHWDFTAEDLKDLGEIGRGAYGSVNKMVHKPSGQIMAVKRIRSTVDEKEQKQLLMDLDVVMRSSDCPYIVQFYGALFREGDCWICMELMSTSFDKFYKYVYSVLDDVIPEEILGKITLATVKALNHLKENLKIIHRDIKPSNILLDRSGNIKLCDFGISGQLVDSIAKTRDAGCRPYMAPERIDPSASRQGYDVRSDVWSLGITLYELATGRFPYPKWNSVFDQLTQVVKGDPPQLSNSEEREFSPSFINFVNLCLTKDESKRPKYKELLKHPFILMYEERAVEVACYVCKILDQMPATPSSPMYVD
Chain of Activin receptor type-1B (Homo sapiens) (P36896 whole entry): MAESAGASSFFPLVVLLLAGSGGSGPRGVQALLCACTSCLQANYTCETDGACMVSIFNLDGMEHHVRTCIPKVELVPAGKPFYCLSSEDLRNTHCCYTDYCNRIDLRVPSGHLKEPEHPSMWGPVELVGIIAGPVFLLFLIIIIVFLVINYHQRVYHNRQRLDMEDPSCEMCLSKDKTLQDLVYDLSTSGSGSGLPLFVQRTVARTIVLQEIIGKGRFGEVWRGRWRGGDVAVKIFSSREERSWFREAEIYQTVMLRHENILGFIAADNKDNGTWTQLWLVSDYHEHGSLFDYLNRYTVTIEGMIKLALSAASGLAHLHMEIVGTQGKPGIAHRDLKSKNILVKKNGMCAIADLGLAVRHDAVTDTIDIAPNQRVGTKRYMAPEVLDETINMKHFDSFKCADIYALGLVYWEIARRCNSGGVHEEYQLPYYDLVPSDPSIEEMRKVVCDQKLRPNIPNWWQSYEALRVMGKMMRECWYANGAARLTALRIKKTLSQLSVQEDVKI
Chain of Serine/threonine-protein kinase PAK 4 (Homo sapiens) (O96013 whole entry, looked up): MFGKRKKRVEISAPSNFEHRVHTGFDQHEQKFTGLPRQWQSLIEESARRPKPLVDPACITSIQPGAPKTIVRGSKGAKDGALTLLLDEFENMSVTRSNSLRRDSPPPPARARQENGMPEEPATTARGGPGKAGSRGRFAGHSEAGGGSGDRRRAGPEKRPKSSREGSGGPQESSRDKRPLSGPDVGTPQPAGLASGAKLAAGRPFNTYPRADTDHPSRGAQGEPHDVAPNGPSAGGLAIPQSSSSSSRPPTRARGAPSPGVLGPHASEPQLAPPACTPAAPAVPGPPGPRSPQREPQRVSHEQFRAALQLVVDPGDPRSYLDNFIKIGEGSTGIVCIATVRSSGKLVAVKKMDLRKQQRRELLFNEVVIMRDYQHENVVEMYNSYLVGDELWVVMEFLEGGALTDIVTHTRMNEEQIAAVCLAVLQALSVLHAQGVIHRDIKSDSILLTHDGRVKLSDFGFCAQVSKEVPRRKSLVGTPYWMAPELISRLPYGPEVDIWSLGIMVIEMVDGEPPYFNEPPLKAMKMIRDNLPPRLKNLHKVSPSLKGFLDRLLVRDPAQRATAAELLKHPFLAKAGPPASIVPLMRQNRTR
Chain of RAC-alpha serine/threonine-protein kinase (Homo sapiens) (P31749 whole entry): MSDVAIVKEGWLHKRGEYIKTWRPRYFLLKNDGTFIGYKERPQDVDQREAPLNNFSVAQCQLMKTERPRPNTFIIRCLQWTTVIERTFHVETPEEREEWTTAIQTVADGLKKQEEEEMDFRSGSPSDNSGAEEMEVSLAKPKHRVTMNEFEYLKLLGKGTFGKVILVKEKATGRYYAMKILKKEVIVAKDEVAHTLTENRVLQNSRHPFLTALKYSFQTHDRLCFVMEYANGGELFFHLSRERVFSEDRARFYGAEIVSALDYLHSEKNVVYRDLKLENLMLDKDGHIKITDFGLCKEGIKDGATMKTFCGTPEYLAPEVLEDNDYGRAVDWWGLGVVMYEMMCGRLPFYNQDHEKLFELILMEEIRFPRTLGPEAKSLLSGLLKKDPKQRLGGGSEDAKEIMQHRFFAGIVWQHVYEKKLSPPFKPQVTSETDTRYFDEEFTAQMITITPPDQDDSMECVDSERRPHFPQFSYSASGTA
Chain of Dual specificity mitogen-activated protein kinase kinase 1 (Homo sapiens) (Q02750 whole entry): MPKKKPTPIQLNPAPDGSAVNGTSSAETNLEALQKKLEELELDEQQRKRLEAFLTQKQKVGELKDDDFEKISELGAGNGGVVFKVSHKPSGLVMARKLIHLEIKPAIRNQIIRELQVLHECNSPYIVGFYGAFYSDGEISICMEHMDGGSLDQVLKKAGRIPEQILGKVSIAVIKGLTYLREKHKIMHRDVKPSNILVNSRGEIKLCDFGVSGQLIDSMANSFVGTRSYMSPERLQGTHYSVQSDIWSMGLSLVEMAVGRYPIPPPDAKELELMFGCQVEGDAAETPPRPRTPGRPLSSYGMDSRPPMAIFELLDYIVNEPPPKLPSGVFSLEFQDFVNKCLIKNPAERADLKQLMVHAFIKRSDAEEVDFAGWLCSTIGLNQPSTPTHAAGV

IC50 [1]: 536 nM
half-life [2]: 102 min
inhibition [3]: Active
inhibition [4]: Active
inhibition [5]: Active
inhibition [6]: 4%
inhibition [7]: 4.4%
inhibition [8]: 48%
inhibition [9]: 1.8%
inhibition [10]: 7.1%
inhibition [11]: -3.6%
IC50 [12]: 57 nM
IC50 [13]: 1190 nM
IC50 [14]: > 5000 nM
IC50 [15]: > 10000 nM
Tmax [16]: 15 min
inhibition [17]: 50.5%
fAUC/dose (Rattus norvegicus): 0.03 kg·h/L
SMILES: N#Cc1ccnc(Nc2cc(C3CCN(C4COC4)CC3)n(C3CCCC3)n2)c1
